Reference: ChEMBL document CHEMBL1138301, “N-(2-Amino-phenyl)-4-(heteroarylmethyl)-benzamides as new histone deacetylase inhibitors” (Bioorg Med Chem Lett, 2007)
Active and inactive are the calls of the source. The calls are words filed in the database; no cut-off is given here.

Tests used:
HMEC = test: Antiproliferative activity against human HMEC cells by MTT assay; format: cell-based
Procedure, shortened: (§1)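 MTT read-out of cell proliferation/cytotoxicity in human colon cancer HCT116 cells and in normal human mammary epithelial cells (HMEC); IC50 derived.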

HCT-116 [1] = test: Cell cycle arrest in HCT116 cells by accumulation at G2/M phase; format: functional, cell-based; details: Homo sapiens
HCT-116 [2] = test: Apoptosis in human HCT116 cells; format: functional, cell-based
T-24 [3] = test: Induction of histone H4 acetylation in human T24 cells after 16 hrs by immunoblot relative to MS-275; format: functional, cell-based; details: T-24, 16 h
Procedure, shortened: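 T24 cells exposed to 0, 1, 5 and 25 µM for 16 h, then harvested. Histones acid-extracted, run on SDS–PAGE and immunoblotted with antibodies to H4 and to acetylated H4. Relative effective concentration expressed against MS-275 at 1 µM.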

Histone deacetylase 1 = Histone deacetylase 1 (Homo sapiens, UniProt Q13547); test: Inhibition of human recombinant HDAC1 expressed in insect Sf9 cells
Procedure, shortened: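 FLAG-tagged recombinant HDAC1 expressed in Sf9 cells, purified by anti-FLAG affinity resin and size-exclusion chromatography. Substrate BocLys(acetyl)AMC. Deacetylated product detected fluorometrically after trypsin release of AMC (excitation 360 nm). IC50 determined.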

T-24 [4] = test: Induction of p21WAF1/Cip1 expression in human T24 cells […] after 16 hrs by Western blot analysis relative to MS-275; format: functional, cell-based; details: T-24, 16 h
Procedure, shortened: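 T24 cells exposed to 0, 1, 5 and 25 µM or DMSO alone for 16 h. Whole-cell lysates analysed by Western blot with p21WAF1/Cip1 antibody. Relative effective concentration expressed against MS-275 at 1 µM.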

HCT-116 [5] = test: Antiproliferative activity against human HCT116 cells by MTT assay; format: functional, cell-based; procedure, shortened: as §1
[6] = Oral bioavailability in Sprague-Dawley rat at 5.0 mg/kg, po; format: ADME, organism-based; details: in vivo
Procedure, shortened: (§2)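 Pharmacokinetics with single dosing at 2.5 mg/kg iv or 5.0 mg/kg po. Vehicles were acidified saline or acidified saline/PEG400. Half-life and oral availability were determined.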

[7] = Half life in Sprague-Dawley rat at 2.5 mg/kg, iv; format: ADME, organism-based; parameters: dose 2.5 mg/kg, route intravenous; details: in vivo; procedure, shortened: as §2
HCT-116 [8] = test: Antitumor activity against HCT116 xenografted nude mouse assessed as tumor growth inhibition at 20 mg/kg, ip after 14 days; format: functional, Homo sapiens; details: HCT-116, ip, 336 h, route intraperitoneal
Procedure, shortened: (§3)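 Human tumour xenografts (A549 non-small cell lung, DU145 prostate, HCT116 colon) grown in nude mice, 6 animals per group. Dosing once daily for 14 days, intraperitoneal or oral. Read-out is % tumour growth inhibition versus vehicle-treated control animals.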

HCT-116 [9] = test: Antitumor activity against HCT116 xenografted nude mouse assessed as tumor growth inhibition at 40 mg/kg, ip after 14 days; format: functional, Homo sapiens; details: HCT-116, ip, 336 h, route intraperitoneal; procedure, shortened: as §3
A549 = test: Antitumor activity against A549 xenografted nude mouse assessed as tumor growth inhibition at 80 mg/kg, po after 14 days; format: functional, Homo sapiens; details: A549, 336 h; procedure, shortened: as §3
DU-145 = test: Antitumor activity against DU145 xenografted nude mouse assessed as tumor growth inhibition at 80 mg/kg, po after 14 days; format: functional, Homo sapiens; details: DU-145, 336 h; procedure, shortened: as §3

Sequence of Histone deacetylase 1 (Q13547 whole entry): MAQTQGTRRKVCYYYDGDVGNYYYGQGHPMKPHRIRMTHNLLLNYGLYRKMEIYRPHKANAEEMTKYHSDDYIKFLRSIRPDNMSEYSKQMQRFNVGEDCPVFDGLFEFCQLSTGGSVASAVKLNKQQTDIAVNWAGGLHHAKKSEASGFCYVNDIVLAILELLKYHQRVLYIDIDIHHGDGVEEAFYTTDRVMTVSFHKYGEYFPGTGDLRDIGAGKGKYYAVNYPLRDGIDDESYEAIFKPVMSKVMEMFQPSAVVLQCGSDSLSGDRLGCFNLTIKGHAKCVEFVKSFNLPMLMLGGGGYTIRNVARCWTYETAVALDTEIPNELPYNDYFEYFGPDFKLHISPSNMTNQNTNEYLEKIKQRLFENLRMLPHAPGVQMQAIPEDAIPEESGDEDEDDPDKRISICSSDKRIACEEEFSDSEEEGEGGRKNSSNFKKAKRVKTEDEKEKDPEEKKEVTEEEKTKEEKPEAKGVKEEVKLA

| SMILES | IC50 (HMEC) | Activity (HCT-116 [1]) | Activity (HCT-116 [2]) | EC50 (T-24 [3]) | IC50 (Histone deacetylase 1) | EC50 (T-24 [4]) | IC50 (HCT-116 [5]) | bioavailability [6] | half-life [7] | inhibition in vivo at 20 mg/kg (HCT-116 [8]) | inhibition in vivo at 40 mg/kg (HCT-116 [9]) | inhibition in vivo at 80 mg/kg (A549) | inhibition in vivo at 80 mg/kg (DU-145) |
| --- | --- | --- | --- | --- | --- | --- | --- | --- | --- | --- | --- | --- | --- |
| Nc1ccccc1NC(=O)c1ccc(CN2C(=O)c3ccccc3C2=O)cc1 | > 50000 nM | Active | Active | 5000 nM | 200 nM | 3000 nM | 5000 nM |  |  |  |  |  |  |
| Nc1ccccc1NC(=O)c1ccc(CN2Cc3ccccc3C2=O)cc1 | 37000 nM | Active | Active | 1000 nM | 100 nM | 2000 nM | 500 nM | 34% | 0.6 h |  |  |  |  |
| CCn1c(=O)n(Cc2ccc(C(=O)Nc3ccccc3N)cc2)c(=O)c2ccccc21 | 25000 nM | Active | Active | 1000 nM | 200 nM | 600 nM | 400 nM |  |  |  |  |  |  |
| Nc1ccccc1NC(=O)c1ccc(Cc2coc3ccccc3c2=O)cc1 | 9000 nM | Active | Active | 1000 nM | 30 nM | 1000 nM | 300 nM |  |  |  |  |  |  |
| Nc1ccccc1NC(=O)c1ccc(Cn2nnc3ccccc3c2=O)cc1 | 17000 nM | Active | Active | 1000 nM | 200 nM | 1000 nM | 600 nM |  |  |  |  |  |  |
| Nc1ccccc1NC(=O)c1ccc(Cn2c(=O)c3ccccc3n(CCN3CCOCC3)c2=O)cc1 | > 25000 nM | Active | Active | 3000 nM | 400 nM | 5000 nM | 1000 nM |  |  |  |  |  |  |
| Nc1ccccc1NC(=O)c1ccc(Cn2cnc3ccccc3c2=O)cc1 | 28000 nM | Active | Active | < 1000 nM | 100 nM | 1000 nM | 400 nM |  |  |  |  |  |  |
| COc1ccc(Cn2c(=O)n(Cc3ccc(C(=O)Nc4ccccc4N)cc3)c(=O)c3ccccc32)cc1 | > 25000 nM | Active | Active | 1000 nM | 100 nM | 3000 nM | 800 nM |  |  |  |  |  |  |
| CN(C)CCn1c(=O)n(Cc2ccc(C(=O)Nc3ccccc3N)cc2)c(=O)c2ccccc21 | > 25000 nM | Active | Active | 1000 nM | 300 nM | 1000 nM | 1000 nM | 38% | 2.1 h |  |  |  |  |
| Nc1ccccc1NC(=O)c1ccc(Cn2c(=O)[nH]c3ccccc3c2=O)cc1 | 18000 nM | Active | Active | 1000 nM | 60 nM | 2000 nM | 800 nM |  |  | 51% | 59% |  |  |
| Cc1nc2ccccc2c(=O)n1Cc1ccc(C(=O)Nc2ccccc2N)cc1 | > 50000 nM | Active | Active | 1000 nM | 80 nM | 2000 nM | 600 nM | 16% | 0.9 h |  |  |  |  |
| Nc1ccccc1NC(=O)c1ccc(CC2COc3ccccc3C2)cc1 (configuration not stated) | 23000 nM | Active | Active | 3000 nM | 1000 nM | 3000 nM | 2000 nM |  |  |  |  |  |  |
| Nc1ccccc1NC(=O)c1ccc(CC2Cc3ccccc3C2=O)cc1 (configuration not stated) | 8000 nM | Active | Active | < 1000 nM | 100 nM | 2000 nM | 600 nM |  |  |  |  |  |  |
| Nc1ccccc1NC(=O)c1ccc(CC2COc3ccccc3C2=O)cc1 (configuration not stated) | 6000 nM | Active | Active | 2000 nM | 90 nM | 1000 nM | 900 nM |  |  |  |  |  |  |
| CCn1c(=O)n(Cc2ccc(C(=O)Nc3ccccc3N)cc2)c(=O)c2sccc21 | > 50000 nM | Active | Active | 1000 nM | 300 nM | 3000 nM | 800 nM | 64% | 1.2 h |  |  |  |  |
| Cn1c(=O)n(Cc2ccc(C(=O)Nc3ccccc3N)cc2)c(=O)c2ccccc21 | > 42000 nM | Active | Active | 1000 nM | 100 nM | 1000 nM | 700 nM |  |  |  |  |  |  |
| Nc1ccccc1NC(=O)c1ccc(Cn2c(=O)[nH]c3ccsc3c2=O)cc1 | 29000 nM | Active | Active | 1000 nM | 60 nM | 1000 nM | 400 nM | 47% | 1.3 h |  | 61% | 55% | 67% |
| Nc1ccccc1NC(=O)c1ccc(Cn2cnc3ccsc3c2=O)cc1 | > 50000 nM | Active | Active | 1000 nM | 200 nM | 1000 nM | 700 nM | 47% | 1.4 h |  |  | 42% | 45% |
| Nc1ccccc1NC(=O)c1ccc(Cn2c(=O)oc3ccccc3c2=O)cc1 | 21000 nM | Active | Active | 1000 nM | 100 nM | 2000 nM | 300 nM |  |  |  |  |  |  |
